According to ChEMBL document CHEMBL1165910, “Synthesis and biological evaluation of new [1,2,4]triazino[5,6-b]indol-3-ylthio-1,3,5-triazines and [1,2,4]triazino[5,6-b]indol-3-ylthio-pyrimidines against Leishmania donovani” (Eur J Med Chem, 2010):
pIC50: −log10 of the molar value. Values after ≈ are worked out from the molar mass of the structure shown. Active and inactive are the calls of the source. The rule behind the calls is not given here.

Assays:
Leishmania donovani [1] = assay: Antileishmanial activity against Leishmania donovani MHOM/IN/Dd8 promastigote carrying firefly luciferase gene infected in mouse J774A1 cells assessed as relative luminescence unit at 0.5 ug/mL after 72 hrs; assay type: functional; conditions: MHOM/IN/Dd8, J774.A1, 72 h
[2] = Cytotoxicity against mouse J774A1 cells after 72 hrs by MTT assay; assay type: cell-based, J774.A1
Procedure, shortened: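 J774A.1 cells were grown in RPMI with 10% foetal calf serum and 40 µg/mL gentamycin. Exponentially growing cells (1 × 10^4/well) received compound dilutions, made from DMSO stock in complete medium, for 72 h at 37 °C in humidified CO2/air. MTT (5 mg/mL in PBS) was added for 2 h, supernatant removed and formazan dissolved in DMSO. A544 was read, and CC50 (50% viability reduction versus medium-only cells) was estimated by template.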

Leishmania donovani [3] = assay: Antileishmanial activity against Leishmania donovani (MHOM/IN/Dd8) amastigote infected in mouse J774 cells assessed as after 72 hrs by luminometry; assay type: functional, organism-based; conditions: for pIC50: MHOM/IN/Dd8, J774, 72 h
Procedure, shortened: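 J774 macrophages were seeded at 1.5 × 10^4 cells/well in RPMI-1640 with 10% foetal calf serum at 37 °C under CO2. After 24 h, medium was replaced with medium containing luciferase-transfected stationary-phase promastigotes (2.25 × 10^5/well). Test material at 0.25–10 in complete medium was then added for 72 h at 37 °C. Wells were given PBS plus Steady-Glo and read by luminometer; inhibition was calculated against untreated infected controls.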

Leishmania donovani [4] = assay: Antileishmanial activity against Leishmania donovani MHOM/IN/Dd8 promastigote carrying firefly luciferase gene infected in mouse J774A1 cells assessed as relative luminescence unit at 40 ug/mL after 72 hrs; assay type: functional; conditions: for inhibition: J774.A1; for inhibition at 40 µg/mL: MHOM/IN/Dd8, J774.A1, 72 h
[5] = (§1) Selectivity index, ratio of CC50 for mouse J774A1 cells to IC50 for IC50 Leishmania donovani MHOM/IN/Dd8; assay type: functional, J774.A1
Leishmania donovani [6] = assay: Antileishmanial activity against Leishmania donovani (MHOM/IN/Dd8) amastigote infected in mouse J774 cells assessed as after 72 hrs by luminometry at 40 ug/ml; assay type: functional, organism-based
J774.A1 = assay: as §1; assay type: functional
Leishmania donovani [7] = assay: Antileishmanial activity against Leishmania donovani MHOM/IN/Dd8 promastigote carrying firefly luciferase gene infected in mouse J774A1 cells assessed as relative luminescence unit at 940 ug/mL after 72 hrs; assay type: functional, organism-based; conditions: J774.A1

Row | Molecule | CC50 at 72 h [2] | MIC (Leishmania donovani [3]; MHOM/IN/Dd8, 72 h) | pIC50 (Leishmania donovani [3]) | Ratio CC50/IC50 [5] | inhibition at 40 µg/mL (Leishmania donovani [4]) | also measured
1 | N=C(N)c1ccc(OCCCCCOc2ccc(C(=N)N)cc2)cc1 [PENTAMIDINE] | 52.8 µM | > 169 µM | 4.69 | – | – | inhibition at 0.5 µg/mL (Leishmania donovani [1]): 85%
2 | Cc1cc(Sc2nnc3c4ccccc4n(C)c3n2)nc(N2CCOCC2)n1 | – | – | – | – | – | inhibition (Leishmania donovani [4]): inactive
3 | CCN1CCN(c2nc(C)cc(Sc3nnc4c5ccccc5n(C)c4n3)n2)CC1 | 28.1 µM | 90.8 µM (≈ 38.2 µg/mL) | 4.58 | 1.06 | 100% | –
4 | CCN1CCN(c2nc(Sc3nnc4c5ccccc5n(C)c4n3)nc(N3CCN(CC)CC3)n2)CC1 | 93.2 µM | 26.6 µM (≈ 13.8 µg/mL) | 4.81 | 6 | 100% | –
5 | Cc1cc(Sc2nnc3c4ccccc4n(C)c3n2)nc(NCCCN2CCOCC2)n1 | – | – | – | – | 95.1% | Activity (Leishmania donovani [6]): inactive; Ratio CC50/IC50 (J774.A1): inactive
6 | Cc1cc(Sc2nnc3c4ccccc4n(C)c3n2)nc(N2CCCCC2)n1 | 173 µM | 139 µM (≈ 54.3 µg/mL) | 4.59 | 6.74 | 99.3% | –
7 | Cn1c2ccccc2c2nnc(Sc3nc(N4CCCCC4)nc(N4CCCCC4)n3)nc21 | 227 µM | 20.5 µM (≈ 9.48 µg/mL) | 5.40 | 56.61 | 75.6% | –
8 | Cc1cc(Sc2nnc3c4ccccc4n(C)c3n2)nc(NCCN2CCOCC2)n1 | – | – | – | – | 51.1% | –
9 | CN(C)CCNc1nc(NCCN(C)C)nc(Sc2nnc3c4ccccc4n(C)c3n2)n1 | – | – | – | – | 68.5% | –
10 | CC(C)Nc1nc(NC(C)C)nc(Sc2nnc3c4ccccc4n(C)c3n2)n1 | 64.5 µM | 90.5 µM (≈ 37.1 µg/mL) | 4.76 | 3.71 | 99.3% | –
11 | CCCCNc1nc(NCCCC)nc(Sc2nnc3c4ccccc4n(C)c3n2)n1 | 17.1 µM | – | – | – | 93.2% | Activity (Leishmania donovani [6]): inactive; Ratio CC50/IC50 (J774.A1): inactive
12 | CCCCNc1nc(C)cc(Sc2nnc3c4ccccc4n(C)c3n2)n1 | 88.4 µM | 110 µM (≈ 41.8 µg/mL) | 4.74 | 4.82 | 99.7% | –
13 | Cc1cc(Sc2nnc3c4ccccc4n(C)c3n2)nc(NC(C)(C)C)n1 | – | – | – | – | 66.7% | –
14 | Cn1c2ccccc2c2nnc(Sc3nc(N4CCOCC4)nc(N4CCOCC4)n3)nc21 | – | – | – | – | 43.1% | –
15 | Cc1cc(Sc2nnc3c4ccccc4n(C)c3n2)nc(NC(C)C)n1 | 109 µM | 93.8 µM (≈ 34.3 µg/mL) | 4.53 | 3.66 | 99.2% | –
16 | Cc1cc(Sc2nnc3c4ccccc4n(C)c3n2)nc(NCCN(C)C)n1 | – | – | – | – | 100% | Activity (Leishmania donovani [6]): inactive; Ratio CC50/IC50 (J774.A1): inactive
17 | D-Gluconic acid,2,4:2',4'-O-[oxybis-(oxidostibylidyne)]bis-,trisodium salt, nonahydrate | – | – | – | – | – | Ratio CC50/IC50 (J774.A1): 5.53; MIC (Leishmania donovani [3]): 164 µM; inhibition (Leishmania donovani [7]): 40%
18 | Cc1cc(Sc2nnc3c4ccccc4n(C)c3n2)nc(N2CCN(C)CC2)n1 | 29.2 µM | 68.7 µM (≈ 27.9 µg/mL) | 4.24 | 0.5 | 99.9% | –
19 | CN1CCN(c2nc(Sc3nnc4c5ccccc5n(C)c4n3)nc(N3CCN(C)CC3)n2)CC1 | – | – | – | – | – | inhibition (Leishmania donovani [4]): inactive
20 | CCN(CC)CCNc1nc(C)cc(Sc2nnc3c4ccccc4n(C)c3n2)n1 | – | – | – | – | 99.9% | Activity (Leishmania donovani [6]): inactive; Ratio CC50/IC50 (J774.A1): inactive
21 | Cn1c2ccccc2c2nnc(Sc3nc(NCCCN4CCOCC4)nc(NCCCN4CCOCC4)n3)nc21 | – | – | – | – | – | inhibition (Leishmania donovani [4]): inactive
22 | Cn1c2ccccc2c2nnc(Sc3nc(NC(C)(C)C)nc(NC(C)(C)C)n3)nc21 | – | – | – | – | 97.4% | Activity (Leishmania donovani [6]): inactive; Ratio CC50/IC50 (J774.A1): inactive
23 | Cn1c2ccccc2c2nnc(Sc3nc(NCCN4CCOCC4)nc(NCCN4CCOCC4)n3)nc21 | – | – | – | – | 77.1% | Activity (Leishmania donovani [6]): inactive; Ratio CC50/IC50 (J774.A1): inactive
24 | CCN(CC)CCNc1nc(NCCN(CC)CC)nc(Sc2nnc3c4ccccc4n(C)c3n2)n1 | – | – | – | – | 49.3% | –
